Bioassay records: PubChem, Sanford-Burnham Center for Chemical Genomics
Sampled rows, rich in hits. Any-hit rate of the full collection: about 1.3%.
HKDC1 inh = inhibitors of human hexokinase HKDC1; Q2TB90; hit rate 0.16% among 340,000; recombinant HKDC1, G6PDH/diaphorase resazurin coupled fluorescence; inhibition, % at 20 µM; AID 493160;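 active means inhibition above about 35% when tested at 20 µM, limit read from the data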;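 further: plate controls were DMSO wells with enzyme for no effect and DMSO wells lacking enzyme for full effect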
Target sequence (Q2TB90 whole entry, looked up): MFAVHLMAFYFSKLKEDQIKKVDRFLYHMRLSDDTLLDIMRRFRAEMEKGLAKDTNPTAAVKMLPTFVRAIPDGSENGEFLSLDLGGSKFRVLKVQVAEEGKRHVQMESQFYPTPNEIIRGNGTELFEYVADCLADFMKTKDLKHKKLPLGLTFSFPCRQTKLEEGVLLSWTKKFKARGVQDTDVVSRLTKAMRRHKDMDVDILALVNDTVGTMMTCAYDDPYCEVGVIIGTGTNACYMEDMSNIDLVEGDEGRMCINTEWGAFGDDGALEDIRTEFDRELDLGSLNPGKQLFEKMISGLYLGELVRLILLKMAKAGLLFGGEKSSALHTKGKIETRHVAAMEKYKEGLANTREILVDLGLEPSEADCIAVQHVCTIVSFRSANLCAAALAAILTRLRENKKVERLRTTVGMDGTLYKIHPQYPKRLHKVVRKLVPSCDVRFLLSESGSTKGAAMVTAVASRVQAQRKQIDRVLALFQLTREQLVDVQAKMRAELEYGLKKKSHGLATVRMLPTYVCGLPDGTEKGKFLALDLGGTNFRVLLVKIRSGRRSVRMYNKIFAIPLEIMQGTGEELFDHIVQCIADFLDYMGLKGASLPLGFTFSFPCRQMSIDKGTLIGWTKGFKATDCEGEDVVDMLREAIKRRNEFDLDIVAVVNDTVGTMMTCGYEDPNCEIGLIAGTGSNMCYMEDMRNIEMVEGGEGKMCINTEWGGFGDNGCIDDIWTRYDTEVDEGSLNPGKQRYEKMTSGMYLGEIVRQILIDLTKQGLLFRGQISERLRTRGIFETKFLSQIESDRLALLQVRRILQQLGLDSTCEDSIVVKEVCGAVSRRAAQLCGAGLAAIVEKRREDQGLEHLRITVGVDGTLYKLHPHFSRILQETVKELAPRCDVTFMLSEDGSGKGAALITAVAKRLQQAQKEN
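Assay system: in-house recombinant HK5 (HKDC1) enzyme. Input: HKDC1 at 5 µg/mL. Medium: Tris pH 8.0 buffer with MgCl2, Tween-20, BSA, BME. Dosing: single 20 µM dose. Schedule: 90 min reaction incubation at room temperature, dark. Signal: resazurin-to-resorufin fluorescence via G6PDH and diaphorase coupling, 525/613 nm. Controls: DMSO-enzyme wells negative, buffer-substituted wells positive.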
G6PDH counter = counter-screen for G6PDH assay hits: L. mesenteroides G6PDH inhibition; AID 1020; Purified L. mesenteroides G6PDH, diaphorase/resazurin coupled fluorescence, 45 min; inhibition, % at 5 µM; hit rate 0.12% among 200,000; in the data active means inhibition above about 50%
PfGluPho inh = PfG6PD (Plasmodium falciparum) enzyme inhibition. PfGluPho enzyme, NADPH resazurin-diaphorase fluorescence. inhibition, % at 20 µM. hit rate 0.78% among 350,000. AID 504690;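 active means inhibition reaching at least a set limit at 20 µM in the primary screen, cut at about 59% in these data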;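 further: 0% = DMSO wells with substrate and 100% = DMSO wells lacking glucose-6-phosphate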
Diaph inh CS = diaphorase inhibition or chemical oxidation counter-screen; diaphorase resazurin-to-resorufin fluorescence, NADH, 16 min; bacterial (C. kluyveri) enzyme, not human; inhibition, % at 20 µM; hit rate 0.69% among 190,000;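 active means primary screen inhibition at 20 µM above a set limit, cut at about 50% in these data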;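 further: plate controls were DMSO with full reaction for no effect and wells lacking NADH for full effect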
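System: Bacterial diaphorase enzyme (C. kluyveri) | Incubation: 16-min room-temperature incubation before reading | Benchmarks: No-NADH positive control and DMSO neutral control | Measured by: Resorufin fluorescence 544/590 nm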
PfGluPho conf = confirmation of Plasmodium falciparum G6PD inhibitors. shares compounds with PfGluPho inh. recombinant PfGluPho, NADPH-diaphorase-resazurin fluorescence. inhibition, % at 20 µM. hit rate 34% among 2,400;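 active means inhibition of at least 50% at 20 µM in any single replicate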;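 further: 0% = DMSO with substrate and 100% = DMSO lacking glucose-6-phosphate substrate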
Diaphorase 10uM = inhibits diaphorase or oxidizes, flagging false PfG6PD hits; AID 504862; inhibition, % at 20 µM; hit rate 39% among 820; diaphorase-coupled resazurin reduction, fluorescence, NADPH 10 uM; shares compounds with PfGluPho inh;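 active means average inhibition reaching 50% or more with the compound at 20 µM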;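 further: resorufin red fluorescence formed as diaphorase reduces resazurin using NADPH; 0% = DMSO with enzyme and 100% = DMSO without enzyme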
Diaph ctr 30uM = diaphorase inhibition or oxidation at 30 uM NADPH; shares compounds with PfGluPho inh; Diaphorase/resazurin coupled assay, resorufin fluorescence; inhibition, % at 20 µM; hit rate 29% among 820; AID 504863;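 active means inhibition averaging 50% or more, tested at 20 µM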;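 further: 0% = DMSO with enzyme and 100% = DMSO wells lacking diaphorase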
The depositor's hits bear a star; . = no result shown.

SMILES	HKDC1 inh	G6PDH counter	PfGluPho inh	Diaph inh CS	PfGluPho conf	others
O=c1c2cccc(Cl)c2nc2n1Cc1ccccc1-2	-4.2	.	77.7*	.	42.7
COc1ccc(N=Cc2sc(O)c3ccccc23)cc1	1.1	0.8	69.0*	-4.3	-8.6
CC1=CC(C)(C)Nc2ccc(OC(=O)CN3C(=O)c4cccc5cccc(c45)C3=O)cc21	26.2	45.3	91.1*	58.1*	85.4*	Diaphorase 10uM=38.7;Diaph ctr 30uM=24.8
COc1ccc(C(=O)Nc2nnc(C(F)(F)F)s2)cc1	0.0	2.3	118.0*	15.7	96.2*	Diaphorase 10uM=88.9*;Diaph ctr 30uM=62.4*
Cc1nn(C(=O)c2cccnc2)c(C)c1Sc1ccc(Br)cc1	-2.9	-0.5	67.0*	12.0	43.8
CC(=O)N1CCN(c2ccc(NC(=O)c3ccc4c(c3)OCCO4)cc2Cl)CC1	4.0	13.1	67.2*	7.1	41.8
CC(=NNC(=S)N1CCN(c2ccccn2)CC1)c1nccs1	-35.8	.	92.8*	.	57.0*	Diaphorase 10uM=-3.1;Diaph ctr 30uM=4.4
Cc1ccc(C(=O)CSc2nc3cc(S(=O)(=O)N4CCOCC4)ccc3o2)cc1	-3.7	-2.4	20.8	31.0	.
COc1cc(NCCCn2cnc3c(OCc4ccccc4)ncnc32)cc(OC)c1OC	4.0	.	80.2*	.	67.3*	Diaphorase 10uM=-14.2;Diaph ctr 30uM=-22.8
CC(C(=O)Nc1ccc2[nH]c(=O)[nH]c2c1)N1CCN(Cc2ccc3c(c2)OCO3)CC1 (configuration not stated)	0.7	.	-0.1	.	.
Nc1ccn([C@@H]2O[C@H](CNC(=O)[C@@H](Cc3cn(COCc4ccccc4)cn3)NC=O)[C@@H](O)[C@H]2O)c(=O)n1	.	.	7.5	.	.
Cc1ccc(Cc2c(-c3ccc(F)cc3)nc3ccc(Cl)cn23)cc1	.	.	62.4*	.	-17.5
COc1ccc2cc(C(=O)C3CCCN(C(=O)c4cnn(C(C)C)c4)C3)ccc2c1 (configuration not stated)	-0.7	.	2.8	.	.
Nc1nc(-c2ccc(Br)cc2)cs1	3.4	1.3	5.2	16.8	.
CCOC(=O)CSc1nnc(-c2cc(OC)c(OC)c(OC)c2)o1	1.1	6.2	-9.0	-3.5	.
COc1cc(N=Cc2c(CO)cnc(C)c2O)cc(OC)c1OC	0.5	.	63.3*	.	68.3*	Diaphorase 10uM=-25.4;Diaph ctr 30uM=-16.8
O=C(CSc1nc2ccccc2[nH]1)NC1CCCc2ccccc21 (configuration not stated)	1.6	-7.0	64.2*	10.3	56.9*	Diaphorase 10uM=42.3;Diaph ctr 30uM=39.5
CN=c1sc(C(=O)Nc2ccccc2)c(C)n1C	-10.0	3.1	0.9	-7.4	.
CCOC(=O)c1nn(-c2ccccc2)c(=O)c2c(N)scc12	15.0	46.1	59.0	35.5	.
COC1=C(Br)C(=O)c2nc(C)ccc2C1=O	.	.	101.1*	.	73.7*	Diaphorase 10uM=46.2;Diaph ctr 30uM=37.2
O=C1Nc2cc(C(=O)NCCCN3CCCC3)ccc2S/C1=C/c1cccc(Cl)c1	.	.	60.6*	.	79.0*	Diaphorase 10uM=-22.7;Diaph ctr 30uM=-24.8
CCOC(=O)C1C(=O)NC(SCC(=O)Nc2nccs2)=C(C#N)C1c1ccccc1OCC (configuration not stated)	-22.3	-4.0	70.3*	7.6	30.9
CCOC(=O)/C(=N/Nc1ccccc1)N1CCCc2ccccc21	0.1	26.0	94.9*	10.1	33.2
Nc1ccccc1SC(CC(=O)c1ccccc1)c1ccc([N+](=O)[O-])cc1 (configuration not stated)	.	.	61.1*	.	10.3
COc1cccc(NC(=O)CSc2nc(O)c(C)c(=O)n2-c2ccc(C)cc2)c1	-4.3	.	-0.1	.	.
SMILES	HKDC1 inh	G6PDH counter	PfGluPho inh	Diaph inh CS	PfGluPho conf	others
Cn1nc(C(F)(F)F)c2cc(NC(=O)OCc3ccc(F)cc3)sc21	7.1	7.1	59.0*	23.8	4.2
COCCCNC(=O)C1CCN(C(=O)c2oc3cc4sc(N(C)C)nc4cc3c2C)CC1	-4.4	.	6.0	.	.
O=C1NC(=O)C2(CCCc3ccc([N+](=O)[O-])cc32)N1 (configuration not stated)	.	.	9.0	.	.
Cc1nnc(N/N=C\c2ccc(-c3cccc(C(=O)O)c3)o2)n1N	3.3	6.9	71.0*	4.4	52.4*	Diaphorase 10uM=25.4;Diaph ctr 30uM=18.2
COC(=O)C1=C(CS(=O)(=O)c2ccc(OC)c(OC)c2)NC(=O)NC1c1ccc(O)c(OC)c1 (configuration not stated)	-0.5	.	11.7	.	.
CC1(OC(=O)C2CCCC2)C(=O)C=C2C=C(c3ccsc3)N(CC3CC3)C=C2C1=O (configuration not stated)	21.1	.	67.8*	.	49.8*	Diaphorase 10uM=12.0;Diaph ctr 30uM=14.4
CC(C)n1c(O)c(N=NC(=O)CNC(=O)CCc2ccccc2)c2ccccc21	0.4	.	6.2	.	.
COCc1cc(CN2CCCC2)c(O)c2ncccc12	-9.7	43.0	24.4	44.0	.
CCN(C(C)=O)c1cnc(C=NNC(N)=S)c2ccccc12	-16.5	.	34.2	.	.
Cc1ccc(S(=O)(=O)N(C)C)cc1NC(=O)C(C)OC(=O)C1CCC1 (configuration not stated)	-0.9	.	-11.8	.	.
Cc1cc(O)c(C(C)C)cc1N=Nc1ccccc1C(=O)O	1.9	.	5.7	.	.
CSCC[C@H](NC(=O)N1CCn2c1nc1ccccc12)C(=O)NCC1CCCO1 (some centres not stated)	-4.2	.	-12.2	.	.
Nc1nonc1-n1nnc(C(=O)N/N=C/c2cccc(F)c2)c1-c1ccccc1	2.8	.	85.3*	.	43.5
C=CCn1c(C)cc(C(=O)COC(=O)CCc2cc(OC)c(OC)c(OC)c2)c1C	0.8	.	80.4*	.	24.3
N=c1c(C(=O)NC2CCCCC2)cc2c(=O)n3ccccc3nc2n1Cc1ccc(F)cc1	-3.0	.	15.5	.	.
Cc1ccc(S(=O)(=O)N(CC(=O)NCc2ccco2)Cc2ccccc2F)cc1	0.9	-21.6	71.8*	17.5	32.8
O=C(c1ccccc1)c1ccc(C(=O)N2CCN(c3ccc(O)cc3)CC2)cc1	-1.1	.	61.0*	.	7.2
Cc1ccc(S(=O)(=O)C=CS(=O)(=O)c2ccc(C)cc2)cc1	.	.	112.6*	.	93.1*	Diaphorase 10uM=-3.0;Diaph ctr 30uM=-1.0
O=C(O)CSc1nnc(-c2ccc(Cl)cc2Cl)n1-c1ccc(Cl)cc1	0.1	.	5.8	.	.
O=C(COC(=O)c1ccc2c(c1[N+](=O)[O-])C(=O)c1ccccc1C2=O)NC1CC1	24.9	55.3*	60.1*	27.3	54.1*	Diaphorase 10uM=25.6;Diaph ctr 30uM=27.9
Cc1ccc2c(C)c(C(=O)N3CCCC(C(N)=O)C3)oc2c1C (configuration not stated)	-5.6	.	4.8	.	.
CN1CCc2c(sc(/N=C/c3c[nH]c4ccccc34)c2C(N)=O)C1	4.7	.	66.6*	.	-1.9
COC1CC(C)C(OC)c2cc(O)cc(c2O)NC(=O)C(C)=CC=CC(C)C(OC(N)=O)C(C)=CC(C)C1OC (configuration not stated)	16.6	.	104.9*	.	105.7*	Diaphorase 10uM=81.7*;Diaph ctr 30uM=81.9*
Cc1ccc2nc(-c3ccc4c(c3)OCCO4)cn2c1	3.3	.	109.0*	.	58.3*	Diaphorase 10uM=73.5*;Diaph ctr 30uM=61.5*
CCOC(=O)C1CCCN(C(=O)CNC(=O)c2ccc(Br)o2)C1 (configuration not stated)	3.8	.	2.0	.	.
SMILES	HKDC1 inh	G6PDH counter	PfGluPho inh	Diaph inh CS	PfGluPho conf	others
O=C(Nc1nnc(C2CC2)s1)c1ccc(Cl)nc1	2.5	.	80.3*	.	57.6*	Diaphorase 10uM=63.6*;Diaph ctr 30uM=49.6
O=C(CCCN1C(=O)/C(=C/c2ccco2)SC1=S)Nc1ccccc1C(=O)O	8.3	.	-8.8	.	.
CC(C)(C)c1nnc(NC(=O)c2ccc(Cl)nc2)s1	-11.7	4.0	102.7*	-6.9	95.1*	Diaphorase 10uM=80.8*;Diaph ctr 30uM=62.3*
N#Cc1c2n(c3c(=O)[nH]cnc13)CCCC2	-7.7	2.3	-2.0	-5.6	.
CC1=CC(=O)C=C(C)C1=NOc1ccccc1[N+](=O)[O-]	21.3	8.7	68.9*	22.0	-5.8
Cc1ccc(S(=O)(=O)N(CC(=O)c2ccc(Cl)cc2)C(=O)N2CCN(C)CC2)cc1	-4.8	.	-3.6	.	.
